Assays:
Acetylcholinesterase = Acetylcholinesterase (Homo sapiens, UniProt P22303); assay: Inhibition of human acetylcholinesterase from erythrocytes (RBC)
Cholinesterase = Cholinesterase (Homo sapiens, UniProt P06276); assay: Inhibition of human Butyrylcholinesterase
In short: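 Compounds in Tween 80/EtOH 3:1 were diluted in half-log steps to 0.3 nM–[…] final and preincubated with enzyme in pH 8.0 buffer for 30 min at RT. Run on four occasions. IC50 from logit activity versus log concentration.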

[1] = In vivo half life of the compound; format: ADME, organism-based

Cholinesterase, sequence (P06276 whole entry): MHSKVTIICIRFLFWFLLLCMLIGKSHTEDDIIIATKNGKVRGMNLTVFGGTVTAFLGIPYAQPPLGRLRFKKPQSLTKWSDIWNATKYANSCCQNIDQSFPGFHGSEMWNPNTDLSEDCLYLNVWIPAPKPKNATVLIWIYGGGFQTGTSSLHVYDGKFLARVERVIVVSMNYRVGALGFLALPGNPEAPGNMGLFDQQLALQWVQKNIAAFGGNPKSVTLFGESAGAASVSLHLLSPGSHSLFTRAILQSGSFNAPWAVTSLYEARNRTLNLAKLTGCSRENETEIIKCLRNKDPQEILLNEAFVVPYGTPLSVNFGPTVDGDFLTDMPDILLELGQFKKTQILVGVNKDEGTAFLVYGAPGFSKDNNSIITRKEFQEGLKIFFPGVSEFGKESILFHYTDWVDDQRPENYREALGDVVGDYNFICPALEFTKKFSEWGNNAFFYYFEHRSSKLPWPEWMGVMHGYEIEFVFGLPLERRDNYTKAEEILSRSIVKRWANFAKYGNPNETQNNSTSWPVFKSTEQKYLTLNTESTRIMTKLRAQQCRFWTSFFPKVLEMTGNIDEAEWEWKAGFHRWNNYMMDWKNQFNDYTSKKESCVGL
Acetylcholinesterase, sequence (P22303 whole entry): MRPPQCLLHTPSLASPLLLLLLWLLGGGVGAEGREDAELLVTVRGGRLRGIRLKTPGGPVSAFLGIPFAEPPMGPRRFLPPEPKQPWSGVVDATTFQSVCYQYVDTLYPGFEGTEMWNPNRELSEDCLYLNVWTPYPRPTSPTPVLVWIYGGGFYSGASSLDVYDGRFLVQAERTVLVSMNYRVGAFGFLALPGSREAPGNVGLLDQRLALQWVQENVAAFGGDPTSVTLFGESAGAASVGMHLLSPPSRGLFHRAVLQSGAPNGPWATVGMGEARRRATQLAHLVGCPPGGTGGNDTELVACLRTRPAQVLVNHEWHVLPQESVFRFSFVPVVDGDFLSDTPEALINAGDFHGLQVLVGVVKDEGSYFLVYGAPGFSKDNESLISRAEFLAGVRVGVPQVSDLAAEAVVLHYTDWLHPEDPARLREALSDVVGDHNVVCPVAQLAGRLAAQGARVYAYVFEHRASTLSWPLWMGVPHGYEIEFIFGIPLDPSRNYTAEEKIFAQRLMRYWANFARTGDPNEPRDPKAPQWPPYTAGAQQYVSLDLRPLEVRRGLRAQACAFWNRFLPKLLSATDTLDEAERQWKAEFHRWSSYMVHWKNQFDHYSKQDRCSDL

## CN1CC[C@@]2(C)c3cc(OC(=O)Nc4ccccc4)ccc3N(C=O)C12 (stereo not given in full)
Acetylcholinesterase
  IC50: 780 nM
Cholinesterase
  IC50: 1470 nM

## CNC(=O)Oc1ccc2c(c1)[C@@]1(C)CCN(C)C1N2Cc1ccccc1 (stereo not given in full)
Acetylcholinesterase
  IC50: 2850 nM
Cholinesterase
  IC50: 1590 nM

## CN1CC[C@@]2(C)c3cc(OC(=O)Nc4ccccc4)ccc3N(Cc3ccccc3)C12 (stereo not given in full)
Acetylcholinesterase
  IC50: 245 nM
Cholinesterase
  IC50: 85.3 nM

## CN1CC[C@@]2(C)c3cc(OC(=O)Nc4ccccc4)ccc3NC12 (stereo not given in full)
Cholinesterase
  IC50: 516 nM

## CNC(=O)Oc1ccc2c(c1)[C@]1(C)CCN(C)C1N2 (stereo not given in full)
Acetylcholinesterase
  IC50: 56.7 nM
Cholinesterase
  IC50: 6.8 nM

## CN1CC[C@@]2(C)c3cc(OC(=O)Nc4ccccc4)ccc3N(C)C12 (stereo not given in full)
[1]
  half-life: 8 h
Acetylcholinesterase
  IC50: 24 nM
Cholinesterase
  IC50: 1300 nM

## CN1CC[C@]2(C)c3cc(OC(=O)Nc4ccccc4)ccc3N(C)C12 (stereo not given in full)
Acetylcholinesterase
  IC50: 3500 nM
Cholinesterase
  IC50: 23500 nM

## CNC(=O)Oc1ccc2c(c1)[C@]1(C)CCN(C)C1N2Cc1ccccc1 (stereo not given in full)
Acetylcholinesterase
  IC50: 161 nM
Cholinesterase
  IC50: 21.8 nM

## CN1CC[C@]2(C)c3cc(OC(=O)Nc4ccccc4)ccc3NC12 (stereo not given in full)
Acetylcholinesterase
  IC50: 5650 nM
Cholinesterase
  IC50: 1750 nM

## CNC(=O)Oc1ccc2c(c1)[C@@]1(C)CCN(C)C1N2 (stereo not given in full)
Acetylcholinesterase
  IC50: 2190 nM
Cholinesterase
  IC50: 1120 nM

## CNC(=O)Oc1ccc2c(c1)[C@]1(C)CCN(C)C1N2C=O (stereo not given in full)
Acetylcholinesterase
  IC50: 387 nM
Cholinesterase
  IC50: 46 nM

## CN1CC[C@]2(C)c3cc(OC(=O)Nc4ccccc4)ccc3N(Cc3ccccc3)C12 (stereo not given in full)
Acetylcholinesterase
  IC50: 11200 nM
Cholinesterase
  IC50: 7090 nM

## CNC(=O)Oc1ccc2c(c1)[C@]1(C)CCN(C)[C@@H]1N2C [PHYSOSTIGMINE]
[1]
  half-life: 1 h
